Only some compounds are listed: those with a hit (about 4.3% of all), similar ones and a draw of the others.
APP 5'UTR act: APP 5'UTR luciferase reporter activation; SH-SY5Y APP 5'UTR luciferase reporter, luminescence; zero percent = DMSO vehicle wells; activation, % at 2 µM; 1% of 190,000 active; AID 1276;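 active means activation above a set limit, based on mean plus 3 SD of controls, cut at about 140% in these data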
NF-kB expr up: NF-kB expression increase, human neuronal cells | 1.6% of 190,000 active | NF-kB reporter expression; stronger effect = higher value | fold change at 12.5 µM | AID 1239; in the data active means fold change above about 3.3
FLuc inh counter: inhibits firefly luciferase, flagging false hits in luciferase inhibition screens; P08659; ATPLite firefly luciferase biochemical luminescence, 10 min; inhibition, % at 10 µM; 1.5% of 200,000 active; AID 1006;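 active means inhibition above about 50% when tested at 10 µM, limit read from the data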
Target sequence (P08659 whole entry, looked up): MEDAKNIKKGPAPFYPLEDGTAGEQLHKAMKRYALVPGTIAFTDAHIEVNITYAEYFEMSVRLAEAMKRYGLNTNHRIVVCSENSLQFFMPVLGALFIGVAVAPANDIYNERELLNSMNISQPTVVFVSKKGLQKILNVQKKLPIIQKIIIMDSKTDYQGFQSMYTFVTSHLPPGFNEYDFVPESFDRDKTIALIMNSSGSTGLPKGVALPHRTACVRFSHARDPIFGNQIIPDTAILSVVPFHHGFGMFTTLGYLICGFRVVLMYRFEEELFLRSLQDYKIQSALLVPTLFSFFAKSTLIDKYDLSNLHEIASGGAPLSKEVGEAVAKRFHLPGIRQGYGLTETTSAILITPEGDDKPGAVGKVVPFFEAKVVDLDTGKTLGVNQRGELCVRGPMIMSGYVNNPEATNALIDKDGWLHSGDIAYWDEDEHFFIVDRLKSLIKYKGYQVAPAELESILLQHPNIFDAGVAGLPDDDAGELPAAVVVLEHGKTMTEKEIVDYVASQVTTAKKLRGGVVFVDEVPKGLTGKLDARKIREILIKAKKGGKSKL
STAT1 activator: STAT1 signaling activation; 2.6% of 200,000 active; AID 932; NIH 3T3 STAT1-luciferase reporter, IFN-gamma, luminescence; 100% = IFN-gamma alone, no compound; activation (% of control), % at 5.5 µM;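 active means activation above the screen-wide mean activation plus 3 SD, cut at about 130% in these data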;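 further: raw ratio to IFN-gamma control signal so 100% means no change and 0% no light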
FLuc act counter: firefly luciferase counter-screen for stimulation assays. P08659. ATPlite luciferase biochemical, luminescence, 10 min; 0 = ATP-free wells, 1 = DMSO control. activation factor at 10 µM. 200,000 tested, under 10 active;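 active means luciferase activation factor, scaled between plate controls, of at least 2 with compound at 10 µM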
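Assay system: Luciferase/luciferin detection reagent, cell-free biochemical luciferase assay / Read-out: luciferase activation / Benchmarks: No-ATP low control, compound-free enzyme-plus-ATP high control / Medium: PBS buffer for ATP / Detection: luminescence measurement of luciferase light output / Schedule: 10 min at ambient temperature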
Starred values were filed as active, the others as inactive.

Screening COc1cc(S(=O)(=O)N2CCN(c3ccccc3)CC2)ccc1Cl returned APP 5'UTR act 6, NF-kB expr up 0.99, FLuc inh counter -2, STAT1 activator 99 and FLuc act counter 1.
COC(=O)Cc1ccc(NC(=S)Nc2ccc(N3CCOCC3)cc2)cc1 was read as APP 5'UTR act 19, NF-kB expr up 1.4, FLuc inh counter -3, STAT1 activator 102 and FLuc act counter 1.
`CC(=O)Nc1ccc(-c2cc3ccccc3o2)cc1` gave APP 5'UTR act 222*, NF-kB expr up 6.5*, FLuc inh counter 25, STAT1 activator 141* and FLuc act counter 0.8.
Screening Cc1cccc(OCCn2c(=O)sc3ccccc32)c1 returned APP 5'UTR act 87, NF-kB expr up 3, FLuc inh counter 14, STAT1 activator 136* and FLuc act counter 0.9.
Screening CCOC(=O)c1nn(-c2ccc3ccccc3c2)cc1O returned APP 5'UTR act 47, NF-kB expr up 2.3, FLuc inh counter 33, STAT1 activator 103 and FLuc act counter 0.7.
`Cn1c(/N=C/c2ccc3c(c2)OCO3)nc2ccccc21` gave APP 5'UTR act 2, NF-kB expr up 1.3, FLuc inh counter 91*, STAT1 activator 102 and FLuc act counter 0.1.
Screening CC1(C)Oc2ccc(C(=O)NN)cc2NC1=O returned APP 5'UTR act 0, NF-kB expr up 1.3, FLuc inh counter -3, STAT1 activator 106 and FLuc act counter 1.
COC(=O)c1nn(-c2ccc(-c3ccccc3)cc2)cc1O was read as APP 5'UTR act 156*, NF-kB expr up 4.6*, FLuc inh counter 80*, STAT1 activator 96 and FLuc act counter 0.2.
Screening COCCNC(=O)c1ccccc1NC(=O)CCSc1ccccc1 returned APP 5'UTR act -7, NF-kB expr up 0.97, FLuc inh counter 2, STAT1 activator 108 and FLuc act counter 1.
Screening Clc1ccc(COn2c(-c3ccc(Cl)cc3)nc3ccccc32)cc1 returned NF-kB expr up 0.93, FLuc inh counter -6, STAT1 activator 92 and FLuc act counter 1.1.
Cc1ccc(NC(=O)Nc2ccc3c(c2)N(C)C(=O)CS3)nc1 was read as APP 5'UTR act -1, NF-kB expr up 1.1, FLuc inh counter -3, STAT1 activator 129* and FLuc act counter 1.
For Cc1cccc(C(=O)NCCc2csc(C)n2)c1 the results were APP 5'UTR act -3, NF-kB expr up 1.3, FLuc inh counter -4, STAT1 activator 105 and FLuc act counter 1.
Cc1ccc2c(c1)NC(=O)c1cccnc1N2 was read as APP 5'UTR act 54, NF-kB expr up 2.9, FLuc inh counter 21, STAT1 activator 139* and FLuc act counter 0.8.
Screening CC(C)c1ccc(/C=N\NC(=O)c2ccc(Cn3cccn3)o2)cc1 returned APP 5'UTR act 34, NF-kB expr up 1.2, FLuc inh counter 72*, STAT1 activator 107 and FLuc act counter 0.3.
Screening O=C(Nc1ccncc1)C1COc2ccccc2O1 (stereo not drawn) returned APP 5'UTR act -6, NF-kB expr up 1, FLuc inh counter -2, STAT1 activator 96 and FLuc act counter 1.
For CN1c2cccc3cccc(c23)N(C)C1(C)C the results were APP 5'UTR act -3, NF-kB expr up 4.1*, FLuc inh counter -4, STAT1 activator 99 and FLuc act counter 1.
`N#Cc1cccc(-n2nnnc2-c2ccc3c(c2)OCO3)c1` gave APP 5'UTR act 28, NF-kB expr up 3.5*, FLuc inh counter 0, STAT1 activator 112 and FLuc act counter 1.
For CC(C)(C)c1ccc(OCC(O)CSc2ncn[nH]2)cc1 (stereo not drawn) the results were APP 5'UTR act 16, NF-kB expr up 1.6, FLuc inh counter 12, STAT1 activator 134* and FLuc act counter 0.9.
CN1CCN(C(=S)c2ccc(-c3cccc(Cl)c3Cl)o2)CC1 was read as APP 5'UTR act 124, NF-kB expr up 2.6, FLuc inh counter 6, STAT1 activator 144* and FLuc act counter 0.9.
Screening CN1CCN(C(=O)c2ccc(CS(=O)(=O)c3c(Cl)cccc3Cl)o2)CC1 returned APP 5'UTR act -3, NF-kB expr up 0.96, FLuc inh counter -4, STAT1 activator 106 and FLuc act counter 1.
`CC(NC(=O)Nc1ccc([N+](=O)[O-])cc1)C(c1cccs1)N1CCCC1` (stereo not drawn) gave APP 5'UTR act -13, NF-kB expr up 1.1, FLuc inh counter -4, STAT1 activator 99 and FLuc act counter 1.

Screens from PubChem BioAssay.
